Assay outcomes (PubChem)
OX1R antag-1: antagonists of human orexin 1 receptor. hit rate 0.43% among 330,000. inhibition, % at 5 µM. AID 434989. CHO/OX1R cells, Fluo-8 calcium fluorescence, orexin A. O43613;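 active = inhibition above its plate's threshold, mean inhibition of all tested compounds on the plate plus 3 SD, cut at about 37% in these data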;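 note: 0% = orexin A challenge wells and 100% = SB-334867-A antagonist wells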
Target sequence (O43613 whole entry, looked up): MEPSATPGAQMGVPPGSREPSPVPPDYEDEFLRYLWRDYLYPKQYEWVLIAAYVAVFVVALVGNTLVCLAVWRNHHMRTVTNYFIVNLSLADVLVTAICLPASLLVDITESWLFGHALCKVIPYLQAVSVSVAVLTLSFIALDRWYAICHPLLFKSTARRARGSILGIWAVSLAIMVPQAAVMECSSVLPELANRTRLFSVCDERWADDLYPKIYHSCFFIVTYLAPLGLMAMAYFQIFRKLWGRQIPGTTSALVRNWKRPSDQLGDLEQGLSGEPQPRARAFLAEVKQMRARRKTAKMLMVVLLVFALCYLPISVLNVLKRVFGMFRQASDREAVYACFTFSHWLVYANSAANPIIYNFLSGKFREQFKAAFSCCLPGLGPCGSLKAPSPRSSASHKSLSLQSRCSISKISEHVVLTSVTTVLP
CHO parental Ca: counter-screen for OX1R antagonists: effect in parental CHO cells; AID 463079; inhibition, % at 5.6 µM; hit rate 0.63% among 330,000; parental CHO-K1, ATP-induced calcium, Fluo-8 fluorescence;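 active = inhibition above that plate's mean sample inhibition plus 3 SD, cut at about 26% in these data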;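 note: 0% = ATP-challenged DMSO wells and 100% = DMSO wells without ATP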
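Test system: untransfected parental CHO cell line; also added: ATP stimulus; dosing: 5.6 µM, single dose; signal: calcium-sensitive Fluo-8 fluorescence; measure: percent inhibition of ATP-evoked calcium rise, normalized to controls; benchmarks: low control ATP plus DMSO, high control DMSO only; replication: one well per compound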
M1 ag parental: nonselective activator or artifact in parental CHO-K1 cells; Fluo-8 calcium fluorescence; scaled to maximal ATP response, vehicle zero; activation, % at 3 µM; hit rate 0.48% among 360,000; AID 602248; in the data active = activation above about 15%;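 note: untransfected CHO-K1 host cells lacking M1 receptor as counterscreen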
M1 PAM parental: counter-screen for M1 PAMs: effect in parental CHO-K1 cells; activation, % at 3 µM; AID 602247; hit rate 0.02% among 360,000; ATP EC20, Fluo-8 calcium fluorescence; 0% at ATP EC20, 100% at ATP max;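 active = activation above the run cutoff, the mean activation of all test compounds plus 3 SD, cut at about 40% in these data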;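 note: peak over basal fluorescence ratio in a 140 s read after ATP addition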
CHO-K1 Ca antag: nonselective inhibitor or artifact in parental CHO-K1 cells; ATP-induced calcium, Fluo-8 fluorescence; inhibition, % at 3 µM; hit rate 0.6% among 360,000;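 active = inhibition above a per-plate cutoff, the plate's mean sample inhibition plus 3 SD, cut at about 24% in these data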;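 note: 0% = DMSO plus EC80 ATP and 100% = DMSO alone without ATP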
OX1R antag-2: OX1R (human) antagonism | O43613 | OX1R-expressing cells, FRET antagonist read-out | inhibition, % at 6.6 µM | hit rate 1.8% among 330,000 | AID 485270; in the data active = inhibition mostly above about 38%, no sharp cut-off; inactive = mostly below about 40%;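 note: 0% = agonist challenge alone and 100% = reference antagonist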
OX1R HTRF conf: OX1R (human) antagonism, HTRF confirmed. shares compounds with OX1R antag-2. inhibition, % at 6.6 µM. hit rate 49% among 1,800. AID 492964. OX1R-expressing cells, HTRF antagonist assay; in the data active = inhibition above about 55%;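 note: CHO cells expressing OX1R stimulated with orexin A at about EC80; 0% = agonist challenge alone and 100% = reference antagonist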
CHO-K1 HTRF cnt: counter-screen: parental CHO-K1 HTRF response; parental CHO-K1 cells, HTRF counterscreen; inhibition, % at 6.6 µM; shares compounds with OX1R antag-2; hit rate 48% among 1,800; AID 493232; in the data active = inhibition above about 17%;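 note: 0% = agonist challenge with vehicle and 100% = vehicle alone without agonist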
* hit, by the source's call; x = no result shown; + = active, no number. Shown are actives, neighbours in structure and some others; about 2.9% of the full set was active somewhere.

SMILES	OX1R antag-1	CHO parental Ca	M1 ag parental	M1 PAM parental	CHO-K1 Ca antag	OX1R antag-2	OX1R HTRF conf	CHO-K1 HTRF cnt
Cc1ccccc1Sc1ccc([N+](=O)[O-])cn1	8	1	0	-1	0	7	x	x
O=[n+]1c2c(n([O-])c3cc(F)c(F)cc31)CCCC2	-15	-11	0	6	4	129*	39	77*
CSc1ccc(S(=O)(=O)NCC(=O)OCC(=O)N(C)C2CCCCC2)cc1[N+](=O)[O-]	-27	-19	1	20	-2	39	x	x
O=c1sc(Nc2ccccc2)nc2ccsc12	15	-15	0	3	-3	85*	92*	9
Cc1cc(=O)oc2cc(OCC(=O)N3CC[C@@]4(O)CCCC[C@H]4C3)ccc12	-16	-2	0	23	-2	24	x	x
Cc1ccc(NC(=O)CSC(C)c2nc3ccccc3c(=O)[nH]2)cc1 (stereo not drawn)	-28	-10	0	-5	-1	30	x	x
CC(C)=CCN1CCN(Cc2ccc(C#CC(C)(C)O)s2)CC1CCO (stereo not drawn)	-9	4	0	16	-8	2	x	x
O=C(Nc1ccc(Cl)c(-c2nc3ccccc3[nH]2)c1)c1ccc2c(c1)OCO2	-26	-19	4	16	-7	82*	84*	9
O=C(Nc1cccc([N+](=O)[O-])c1)ONC1=NCCCCC1	-4	0	5	15	-12	17	x	x
COc1ccc(NC(=O)CCC(=O)N2CCOCC2)c([N+](=O)[O-])c1	-9	8	1	-5	7	43	x	x
Cc1cc(C)c2c(CN3CCN(C)CC3)cc(=O)oc2c1	-8	-5	0	-2	6	9	x	x
CC1(C)CC(=O)C(=Cc2cn(-c3ccccc3)nc2-c2ccccc2)C(=O)C1	-4	-10	0	-13	5	8	x	x
Cc1c(C(=O)Nc2nccs2)oc2c(Cl)cccc12	-4	-16	0	3	0	77*	67*	14
Cc1ccc(OCC(=O)NC(=S)Nc2ccc(S(=O)(=O)Nc3cc(C)on3)cc2)c(Br)c1	9	11	1	15	-14	13	x	x
CN(C)C(=O)COn1c(SCC(=O)N(C)C)nc2ccccc2c1=O	5	-5	0	12	3	6	x	x
Cc1ccccc1NC(=O)CCNS(=O)(=O)c1cccc2nsnc12	-14	-3	1	17	-14	78*	25	38*
COC(=O)C1CCN(C2=C(NS(=O)(=O)c3ccc(Cl)cc3)C(=O)c3ccccc3C2=O)CC1	-27	-8	0	6	-3	98*	46	59*
C[C@H](CO)N1C[C@H](C)[C@@H](CN(C)C(=O)Nc2ccc(F)cc2)OCc2cnnn2CCCC1=O	x	x	1	15	-5	x	x	x
NC(=O)c1ccc(N=C2C(=O)Nc3ccc([N+](=O)[O-])cc32)cc1	-8	-12	0	4	-16	84*	64*	72*
CCc1nnc(N/N=C/c2cccs2)n1N	12	-6	0	12	-5	84*	20	14
O=C1[C@H]2C(c3ccccc3)=NN(c3ccccc3)[C@H]2C(=O)N1c1ccccc1	-8	-18	-1	6	-7	11	x	x
CC(C)Cn1c(N)c(C(=O)COC(=O)c2ccc([N+](=O)[O-])o2)c(=O)n(C)c1=O	-18	-11	10	18	-12	81*	30	24*
CCOC(=O)c1c(C)oc2c1c1c(c3ccccc32)OCN(Cc2ccccn2)C1	-5	-18	1	11	0	84*	14	4
CCN1C(=O)[C@@H]2[C@@H](c3ccc(-c4ccc(F)cc4)c(OC)c3)N3CCCC[C@@]3(C(=O)OC)[C@@H]2C1=O	-6	-41	0	11	-13	82*	42	-3
O=C(NCc1ccc(F)cc1)C1CCCN1S(=O)(=O)c1ccccc1C(F)(F)F (stereo not drawn)	6	-11	1	13	-15	22	x	x
SMILES	OX1R antag-1	CHO parental Ca	M1 ag parental	M1 PAM parental	CHO-K1 Ca antag	OX1R antag-2	OX1R HTRF conf	CHO-K1 HTRF cnt
COc1ccccc1C(=O)Oc1ccc2c(c1)O/C(=C\c1ccncc1)C2=O	-9	-6	1	-9	4	78*	19	-6
N#Cc1cc2c(=O)n3ccccc3nc2n(CCCn2ccnc2)c1=N	-22	-4	0	-9	9	82*	48	68*
CN(CC(=O)Nc1cccc(F)c1)C(=O)/C=C/c1cc(Br)ccc1OC(F)F	-11	-28	3	10	-3	13	x	x
COc1ccc(OC)c(Nc2nc(N)nc(-c3cc4ccccc4o3)n2)c1	12	16	0	-8	21	80*	34	12
COC(=O)CCCNc1ncccc1[N+](=O)[O-]	-11	-7	0	8	12	97*	39	39*
C/C(=N\NC(=O)c1cccnc1)c1cccc([N+](=O)[O-])c1	-23	-19	1	-16	14	29	x	x
CN1C(=O)C(C)(C)c2cc(S(=O)(=O)N3CCCC3C(=O)NCc3ccc(F)cc3)ccc21 (stereo not drawn)	-29	-15	1	23	-3	78*	20	-4
COc1ccc2nc(C)cc(SCC(=O)NNC(=O)COc3ccc(C)cc3)c2c1	6	7	0	16	-13	33	x	x
O=C(COC(=O)Cc1ccc(Cl)c(Cl)c1)Nc1ccc2[nH]c(=O)[nH]c2c1	-18	4	0	7	0	6	x	x
COc1ccc(NC(=S)N(CCc2ccncc2)C(C)C)cc1Cl	x	x	2	-4	-5	x	x	x
Cn1ccnc1Sc1cc(NCCCO)c([N+](=O)[O-])c2nonc12	0	8	0	7	-3	83*	51	78*
COc1ccccc1N1CCN(C(=O)C2CCN(S(=O)(=O)c3ccc4c(c3)CC(C)N4C(=O)C3CC3)CC2)CC1 (stereo not drawn)	-33	-18	10	-21	22	11	x	x
COc1ccc(S(=O)(=O)Nc2c(O)ccc3ccccc23)cc1OC	4	-6	2	-1	-7	77*	72*	7
COC(=O)Cn1c(=O)c2c(nc3n2CC(C)CN3CCc2ccccc2)n(C)c1=O (stereo not drawn)	x	x	7	-2	4	x	x	x
CCOc1cc(-c2noc(CCC(=O)NCCc3ccccc3)n2)ccc1OC	-37	-17	0	-11	5	15	x	x
